A short description of experiment [1]: reducers of endogenous Her2 protein level, primary screen, SKBR3 breast tumor cells, AlphaScreen, ATP viability (AID 461;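 active = Her2 level under about 52% in both replicate screens, with viability over 70% of control, limit read from the data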;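 as to Her2 level: lower value means less Her2 protein in the cells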;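 as to viability: percent of carrier control wells set as 100% viability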). The note with it: 18-24 h, measured here: SKBR3 viability, ATP luminescence, at 10 µM. (In general: Bead proximity is the source of the signal in Alpha formats.)
Experiment [2] has as its target Receptor tyrosine-protein kinase erbB-2 (Homo sapiens) (UniProt P04626). The experiment is described as above. The settings on record: 18-24 h, at 10 µM, stronger effect = lower value.
The nature of experiment [3]: SK-BR-3 cell growth inhibitors, pilot screen, 24 h, human (AID 572;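 active = viability at or below 10% of carrier control in both of two separate runs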;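 also: compound exposure lasted between 18 and 24 h rather than exactly 24 h; 100% = carrier-treated control wells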). The note with it: SK-BR-3 viability, CellTiter-Glo luminescence, at 10 µM, stronger effect = lower value. A general note: Cellular ATP, detected with luciferase, serves as a proxy for viable cell number.
Experiment [4] can be described thus: HUVEC growth inhibition – cell-based, human, primary screen (AID 575).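 Also: 100% = median of untreated cell wells with 0.1% DMSO on each plate.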 The settings on record: HUVEC proliferation, CellTiter-Glo luminescence, 72 h; at 10 µM; stronger effect = lower value. A digest of the protocol:
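System: primary human umbilical vein endothelial cells; Quantity: 1250 endothelial cells in each well; Buffer or medium: supplemented EBM, 2% fetal bovine serum; Doses: one dose, 10 µM final, 0.1% DMSO; Incubation: 72 h compound incubation; Technique: ATP-based CellTiter-Glo luminescent read; Evaluation: percent of median DMSO-control luminescence; Controls: vehicle and MePR control wells.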

Experiment [5] can be described thus: growth inhibitors of H69AR lung tumor, primary screen, human, duplicate replicates (AID 580;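 active = viability at or under a set limit in both replicates, limit being median viability minus 3 SD, cut at about 48% in these data, passing the limit was not always enough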;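 also: 100% = mean luminescence of untreated wells and 0% = no signal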). The note with it: H69AR lung tumor cells viability, ATP luminescence, 72 h; at 10 µM; stronger effect = lower value.
Experiment [6] in a line: reversal of MRP1-mediated doxorubicin resistance, pilot screen, H69AR cells, doxorubicin co-treatment (AID 601;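 active = viability loss from added drug above about 55%, and viability with drug at most 40%, in both replicates, limit read from the data, passing the limit was not always enough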). The settings on record: CellTiter-Glo, 72 h, at 10 µM; for differential viability (reversal): stronger effect = higher value.
Experiment [7] is described as follows: 384-well plate pilot, post-Golgi transport modulator project, inhibition of yeast transport mutant growth (AID 636; in the data active = inhibition above about 31%). The note with it: absorbance 615 nm, about 18 h, stronger effect = higher value.
Experiment [8] can be described thus: growth suppression of yeast trafficking mutant, preliminary HTS, modulators of trafficking downstream of Golgi apparatus project, 1536-format plate, OD 615 nm (AID 637; in the data active = inhibition above about 30%). The settings on record: yeast transport mutant growth, absorbance 615 nm, 18 h; stronger effect = higher value.
The mark [9] stands for this setting: H69AR cells + 2 uM doxorubicin, measured here: viability with 2 uM doxorubicin, stronger effect = lower value.
Setting [10] is: H69AR cells, compound alone cytotoxicity.

Active and inactive are the calls of the source.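 The calls were made as follows, unless noted: active = viability at or below 30% in both replicate assays; inconclusive = viability at or below 30% in just one of the two assays; inactive = the rest.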

Chain of Receptor tyrosine-protein kinase erbB-2 (Homo sapiens) (P04626 whole entry, looked up): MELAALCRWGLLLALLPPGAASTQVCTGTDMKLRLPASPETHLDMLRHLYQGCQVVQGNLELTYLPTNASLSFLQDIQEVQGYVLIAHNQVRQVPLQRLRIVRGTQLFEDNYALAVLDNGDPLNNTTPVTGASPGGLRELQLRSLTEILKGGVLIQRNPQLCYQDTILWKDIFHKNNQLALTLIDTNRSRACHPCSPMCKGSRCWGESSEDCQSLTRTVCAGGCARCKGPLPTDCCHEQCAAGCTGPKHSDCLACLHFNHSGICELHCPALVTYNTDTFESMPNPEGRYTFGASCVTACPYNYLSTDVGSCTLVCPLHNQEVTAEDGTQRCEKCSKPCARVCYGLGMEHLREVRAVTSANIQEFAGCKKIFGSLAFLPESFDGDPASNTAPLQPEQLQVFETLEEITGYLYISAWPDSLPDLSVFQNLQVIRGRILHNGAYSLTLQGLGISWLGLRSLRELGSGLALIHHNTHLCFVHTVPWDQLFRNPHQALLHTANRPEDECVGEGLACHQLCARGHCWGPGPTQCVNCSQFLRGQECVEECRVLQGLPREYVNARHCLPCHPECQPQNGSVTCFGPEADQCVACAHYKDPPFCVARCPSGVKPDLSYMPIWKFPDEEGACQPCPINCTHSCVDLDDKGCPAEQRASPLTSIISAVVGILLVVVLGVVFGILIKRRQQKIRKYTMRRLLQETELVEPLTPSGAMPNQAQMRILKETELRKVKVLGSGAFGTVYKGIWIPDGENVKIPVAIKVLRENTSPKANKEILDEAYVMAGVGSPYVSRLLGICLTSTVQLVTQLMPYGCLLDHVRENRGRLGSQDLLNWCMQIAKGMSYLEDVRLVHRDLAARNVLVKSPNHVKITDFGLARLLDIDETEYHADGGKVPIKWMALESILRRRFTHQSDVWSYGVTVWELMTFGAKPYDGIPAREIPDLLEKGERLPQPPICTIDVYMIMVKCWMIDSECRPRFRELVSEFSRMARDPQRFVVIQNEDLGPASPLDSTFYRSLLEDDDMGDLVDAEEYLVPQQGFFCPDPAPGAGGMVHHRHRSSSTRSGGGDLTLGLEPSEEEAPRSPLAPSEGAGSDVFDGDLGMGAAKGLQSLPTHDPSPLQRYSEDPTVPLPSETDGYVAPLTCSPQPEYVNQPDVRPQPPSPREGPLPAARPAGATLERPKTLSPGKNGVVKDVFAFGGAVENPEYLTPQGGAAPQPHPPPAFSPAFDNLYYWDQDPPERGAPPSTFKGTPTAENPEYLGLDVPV

Take `Cc1nc(Nc2nc(=O)c3ccccc3n2C)nc2c(C)cccc12`: the viability (as a rule, a read-out of living cells in per cent, often relative to untreated cells) is 122% in experiment [1]; 122% (inactive) in experiment [3]; 89.5% (inactive) in experiment [4]; 86.1% (inactive) in experiment [5]; 99% in experiment [6] (setting [9]); 86.1% in experiment [6] (setting [10]). Besides, the Her2 level in experiment [2] is 98% (inactive). In addition, the differential viability (reversal) in experiment [6] (H69AR cells + 2 uM doxorubicin) is -12.9% (inactive). Also, the inhibition (in general, the change of the read-out against control, counted positive when it falls) was -2.89% (inactive) in experiment [7] and 2.54% (inactive) in experiment [8].
On to `c1ccc(CC2CCN(C(c3cccs3)c3nnnn3C3CCCC3)CC2)cc1` (stereo not given), for which the viability is 102% in experiment [1]; 102% (inactive) in experiment [3]; 91.9% (inactive) in experiment [4]; 93.4% (inactive) in experiment [5]; 93.7% in experiment [6] (setting [9]); 93.4% in experiment [6] (setting [10]). Moreover, the Her2 level in experiment [2] was 128% (inactive). The differential viability (reversal) in experiment [6] (H69AR cells + 2 uM doxorubicin) is -0.24% (inactive). Besides, the inhibition is 1.92% (inactive) in experiment [7] and -0.63% (inactive) in experiment [8].
As for `Cc1ccc(Cn2c(NCCc3ccccc3)nc3c2c(=O)n(C)c(=O)n3C)cc1`, the viability was 82.5% in experiment [1]; 82.5% (inactive) in experiment [3]; 73.5% (inactive) in experiment [4]; 91.9% (inactive) in experiment [5]; 88.1% in experiment [6] (setting [9]); 91.9% in experiment [6] (setting [10]). For the same molecule, the Her2 level in experiment [2] was 75% (inactive). Moreover, in experiment [6] (H69AR cells + 2 uM doxorubicin), the differential viability (reversal) was 3.77% (inactive). Further, the inhibition in experiment [7] is -10% (inactive); in experiment [8], -2.7% (inactive).
As for `CC(C)COC(=O)N(C)c1ccc(C(O)(C(F)(F)F)C(F)(F)F)cc1`, the viability in experiment [1] is 102%; in experiment [3], 102% (inactive); in experiment [4], 93.1% (inactive); in experiment [5] it was 89.8% (inactive); in experiment [6] (setting [9]) it was 86.4%; in experiment [6] (setting [10]) it was 89.8%. For the same molecule, in experiment [2], the Her2 level was 95% (inactive). The differential viability (reversal) in experiment [6] (H69AR cells + 2 uM doxorubicin) was 3.42% (inactive). Also, the inhibition was -2.57% (inactive) in experiment [7] and -8.57% (inactive) in experiment [8].
As for `CCC(C)NC(=O)c1cc(-c2ccc(OC)cc2)on1` (stereo not given), the viability in experiment [1] is 106%; in experiment [3] it was 106% (inactive); in experiment [4], 118% (inactive); in experiment [5] it was 89.8% (inactive); in experiment [6] (setting [9]) it was 89.3%; in experiment [6] (setting [10]), 89.8%. Further, the Her2 level in experiment [2] was 94% (inactive). For the same molecule, the differential viability (reversal) in experiment [6] (H69AR cells + 2 uM doxorubicin) is 0.48% (inactive). Also, the inhibition is -8.24% (inactive) in experiment [7] and 1.33% (inactive) in experiment [8].
As for `O=C(CNC1CCCCCC1)Nc1ccc(S(=O)(=O)NC2CC2)cc1`, the viability in experiment [1] is 100%; in experiment [3] it was 100% (inactive); in experiment [4] it was 64.8% (inactive); in experiment [5] it was 93.7% (inactive); in experiment [6] (setting [9]) it was 87.9%; in experiment [6] (setting [10]), 93.7%. For the same molecule, the Her2 level in experiment [2] was 87% (inactive). In addition, in experiment [6] (H69AR cells + 2 uM doxorubicin), the differential viability (reversal) is 5.79% (inactive). Besides, the figures for the inhibition in experiment [7] and in experiment [8] were -4.53% (inactive) and -0.48% (inactive), respectively.
Consider `O=C(c1cccc2ccccc12)N1CCC(N2CCN(c3ccccc3)CC2)CC1`, for which the viability in experiment [1] is 84%; in experiment [3], 84% (inactive); in experiment [4] it was 81.7% (inactive); in experiment [5], 88% (inactive); in experiment [6] (setting [9]) it was 92%; in experiment [6] (setting [10]), 88%. For the same molecule, in experiment [2], the Her2 level was 90.5% (inactive). In experiment [6] (H69AR cells + 2 uM doxorubicin), the differential viability (reversal) is -4% (inactive). Besides, the results for the inhibition in experiment [7] and in experiment [8] were -1.97% (inactive) and -4.43% (inactive), respectively.
Turning to `O=C(NCc1ccco1)c1cccn2c(=O)c3sccc3nc12`, the viability in experiment [1] was 104%; in experiment [3] it was 104% (inactive); in experiment [4], 82.5% (inactive); in experiment [5], 58.4% (inactive); in experiment [6] (setting [9]), 82.4%; in experiment [6] (setting [10]), 58.4%. Besides, in experiment [2], the Her2 level is 74.5% (inactive). Besides, in experiment [6] (H69AR cells + 2 uM doxorubicin), the differential viability (reversal) was -24% (inactive). Besides, the inhibition in experiment [7] was -1.2% (inactive); in experiment [8], -7.87% (inactive).
Consider `CCOC(=O)C1=C(C)Nc2nnnn2C1c1c[nH]c2ccccc12` (stereo not given), for which the viability in experiment [1] was 110%; in experiment [3] it was 110% (inactive); in experiment [4], 77.3% (inactive); in experiment [5], 104% (inactive); in experiment [6] (setting [9]), 95.8%; in experiment [6] (setting [10]), 104%. The Her2 level in experiment [2] is 94% (inactive). For the same molecule, in experiment [6] (H69AR cells + 2 uM doxorubicin), the differential viability (reversal) is 7.95% (inactive). Moreover, the inhibition in experiment [7] was -2.93% (inactive); in experiment [8], 15.6% (inactive).
Regarding `O=S(=O)(c1ccc2c(c1)nc1n2CCC1)N1CCOCC1`, the viability in experiment [1] was 102%; in experiment [3] it was 102% (inactive); in experiment [4], 102% (inactive); in experiment [5], 98.9% (inactive); in experiment [6] (setting [9]), 91.2%; in experiment [6] (setting [10]), 98.9%. Also, the Her2 level in experiment [2] is 87% (inactive). Besides, in experiment [6] (H69AR cells + 2 uM doxorubicin), the differential viability (reversal) is 7.71% (inactive). In addition, the inhibition was -0.26% (inactive) in experiment [7] and -4.44% (inactive) in experiment [8].
On to `CCSc1nnc(NC(=O)C2CCCN(S(=O)(=O)c3cnc[nH]3)C2)s1` (stereo not given), for which the viability is 105% in experiment [1]; 105% (inactive) in experiment [3]; 89.9% (inactive) in experiment [4]; 91.3% (inactive) in experiment [5]; 89.4% in experiment [6] (setting [9]); 91.3% in experiment [6] (setting [10]). In experiment [2], the Her2 level is 97.5% (inactive). Also, the differential viability (reversal) in experiment [6] (H69AR cells + 2 uM doxorubicin) is 1.98% (inactive). Also, the inhibition was -2.27% (inactive) in experiment [7] and 2.83% (inactive) in experiment [8].
As to `O=C(COc1nnc2ccccn12)N1CCN(S(=O)(=O)c2ccccc2)CC1`, the viability in experiment [1] is 107%; in experiment [3] it was 107% (inactive); in experiment [4], 98.8% (inactive); in experiment [5], 97.2% (inactive); in experiment [6] (setting [9]), 84%; in experiment [6] (setting [10]) it was 97.2%. In addition, in experiment [2], the Her2 level is 86% (inactive). Also, in experiment [6] (H69AR cells + 2 uM doxorubicin), the differential viability (reversal) was 13.2% (inactive). The inhibition is -5.13% (inactive) in experiment [7] and -5.09% (inactive) in experiment [8].
On to `O=C(CCc1nc2ccccc2[nH]1)Nc1ccc2c(c1)OCO2`, for which the viability in experiment [1] was 79%; in experiment [3], 79% (inactive); in experiment [4], 48.6% (inactive); in experiment [5], 90.8% (inactive); in experiment [6] (setting [9]), 93.1%; in experiment [6] (setting [10]), 90.8%. The Her2 level in experiment [2] was 126% (inactive). For the same molecule, the differential viability (reversal) in experiment [6] (H69AR cells + 2 uM doxorubicin) is -2.33% (inactive). Besides, the inhibition in experiment [7] was 0.9% (inactive); in experiment [8] it was -4.33% (inactive).
As for `COc1ccc(C(C)=O)c(OC(=O)c2ccc(OC)c(OC)c2)c1`, the viability in experiment [1] was 104%; in experiment [3], 104% (inactive); in experiment [4], 92.8% (inactive); in experiment [5], 98.6% (inactive); in experiment [6] (setting [9]) it was 97.5%; in experiment [6] (setting [10]), 98.6%. Besides, in experiment [2], the Her2 level was 88.5% (inactive). For the same molecule, in experiment [6] (H69AR cells + 2 uM doxorubicin), the differential viability (reversal) is 1.11% (inactive). Besides, the inhibition is -6.4% (inactive) in experiment [7] and -3.33% (inactive) in experiment [8].
Turning to `COCCNC(=O)C1CCCN(c2ncccn2)C1` (stereo not given), the viability was 93% in experiment [1]; 93% (inactive) in experiment [3]; 98.8% (inactive) in experiment [4]; 89.8% (inactive) in experiment [5]; 98.5% in experiment [6] (setting [9]); 89.8% in experiment [6] (setting [10]). The Her2 level in experiment [2] is 79% (inactive). The differential viability (reversal) in experiment [6] (H69AR cells + 2 uM doxorubicin) is -8.68% (inactive). For the same molecule, the inhibition in experiment [7] was -7.81% (inactive); in experiment [8] it was 1.27% (inactive).
Turning to `CSc1ccccc1NC(=O)c1c(Br)cnn1C`, the viability is 89.5% in experiment [1]; 89.5% (inactive) in experiment [3]; 79.2% (inactive) in experiment [4]; 101% (inactive) in experiment [5]; 94.2% in experiment [6] (setting [9]); 101% in experiment [6] (setting [10]). Moreover, the Her2 level in experiment [2] was 94.5% (inactive). In addition, the differential viability (reversal) in experiment [6] (H69AR cells + 2 uM doxorubicin) was 6.58% (inactive). In addition, the inhibition was -2.6% (inactive) in experiment [7] and -4.44% (inactive) in experiment [8].

The record behind these values is PubChem BioAssay.
